Assay results from ChEMBL document CHEMBL1132098, “2,7-diazabicyclo[3.3.0]octanes as novel h5-HT receptor agonists” (Bioorg Med Chem Lett, 1999).

Experiments:
[1] = molecular target: T1, 5-hydroxytryptamine receptor 1D (Homo sapiens, UniProt P28221); assay: Ability to displace [3H]- -5-HT binding to cloned 5-hydroxytryptamine 1D receptor stably expressed in chinese hamster cells (CHO cells); type: cell-based
Procedure, shortened: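 Human 5-HT1D receptor cloned and stably expressed in CHO cells. Displacement of [3H]-5-HT binding, with radioligand at roughly its KD for the receptor. At least three independent experiments, each run in duplicate. IC50 reported as geometric mean with limits derived from the SEM.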

[2] = molecular target: Serotonin 1 receptors; 5-HT1B & 5-HT1D (Homo sapiens) (UniProt P28222+P28221); assay: Selectivity ratio for h-5-HT 1B receptor to that of h5-HT 1D receptors.; type: protein assay
Procedure, shortened: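 Displacement of [3H]-5-HT binding at cloned human 5-HT1B and 5-HT1D receptors, with radioligand at roughly its KD for each receptor. Ratio obtained by dividing the mean IC50 values for the two receptors.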

[3] = molecular target: T1, 5-hydroxytryptamine receptor 1D; assay: Maximum stimulation of [35S]GTP-gamma-S, binding expressed relative to the maximal effect produced by the 5-HT; type: functional
Procedure, shortened: (§1)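 Agonist-induced [35S]GTPγS binding measured in CHO cells stably transfected with the human 5-HT1D receptor. Maximal effect expressed as % of the 5-HT maximum.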

[4] = molecular target: T1, 5-hydroxytryptamine receptor 1D; assay: Measurement of agonist induced [35S]GTP-gamma-S, binding in CHO cells stably transfected with 5-hydroxytryptamine 1D receptor; type: functional, cell-based; procedure, shortened: as §1
Rattus norvegicus [5] = assay: Drug concentration was measured in plasma samples originating from the cardiac puncture (systemic) at 0.5 hr post administration; type: functional, organism-based
Procedure, shortened: (§2)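 Rats dosed orally at 3 mg/kg (5 mL/kg, aqueous formulation). Plasma taken from the hepatic portal vein and by cardiac puncture (systemic) at 0.5 and 2 h after dosing. Drug concentration reported in ng/mL.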

Rattus norvegicus [6] = assay: Drug concentration was measured in plasma samples originating from the cardiac puncture (systemic) at 2 h post administration; type: functional, organism-based; procedure, shortened: as §2
Rattus norvegicus [7] = assay: Drug concentration was measured in plasma samples originating from the hepatic portal vein (hpv) at 0.5 hr post administration; type: functional, organism-based; procedure, shortened: as §2
Rattus norvegicus [8] = assay: Drug concentration was measured in plasma samples originating from the hepatic portal vein (hpv) at 2 hr post administration; type: functional, organism-based; procedure, shortened: as §2
[9] = Acid dissociation constant was determined; type: ADME

T1 sequence (P28221 whole entry): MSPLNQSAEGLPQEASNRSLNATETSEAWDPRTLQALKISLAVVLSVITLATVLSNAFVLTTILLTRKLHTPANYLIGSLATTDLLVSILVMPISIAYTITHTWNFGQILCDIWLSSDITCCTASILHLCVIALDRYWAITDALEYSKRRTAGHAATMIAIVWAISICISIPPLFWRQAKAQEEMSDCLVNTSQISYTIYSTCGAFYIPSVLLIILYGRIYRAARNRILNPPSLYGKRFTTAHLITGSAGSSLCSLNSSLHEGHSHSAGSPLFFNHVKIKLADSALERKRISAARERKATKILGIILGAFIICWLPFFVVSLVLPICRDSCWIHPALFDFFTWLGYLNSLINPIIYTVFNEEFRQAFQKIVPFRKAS

In the case of `CN1C[C@@H](CN(C#N)Cc2ccccc2)C[C@@H]1Cc1c[nH]c2ccc(-n3ccnc3)cc12`, the IC50 [1] is reported as 3.3 nM and the Selectivity [2] is reported as 6.7.

`CN1[C@@H](Cc2c[nH]c3ccc(-n4cnnc4)cc23)C[C@@H]2CN(CCc3cccc(F)c3)C[C@@H]21` (racemic) showed an IC50 [1] of 1.2 nM, an Efficacy [3] of 63 and an EC50 [4] of 1.9 nM. The Selectivity [2] was 15.

In the case of `c1ccc(CNC[C@@H]2CCN(CCc3c[nH]c4ccc(-n5cnnc5)cc34)C2)cc1`, the Efficacy [3] is reported as 102, the Absorption (Rattus norvegicus [5]) is reported as < 5 ng/mL and the Absorption (Rattus norvegicus [6]) is reported as < 5 ng/mL. The Absorption (Rattus norvegicus [7]) was < 5 ng/mL, the Absorption (Rattus norvegicus [8]) was < 5 ng/mL and the Selectivity [2] was 62.

`CN1[C@@H](Cc2c[nH]c3ccc(-n4ccnc4)cc23)C[C@@H]2CN(Cc3ccccc3)C[C@@H]21` (racemic) showed an IC50 [1] of 0.7 nM, an Efficacy [3] of 69 and an EC50 [4] of 1.2 nM. The Absorption (Rattus norvegicus [5]) was 47 ng/mL, the Absorption (Rattus norvegicus [6]) was 10 ng/mL and the Absorption (Rattus norvegicus [7]) was 558 ng/mL. It also gave an Absorption (Rattus norvegicus [8]) of 105 ng/mL and a Selectivity [2] of 8.4.

Compound `CN1[C@@H](Cc2c[nH]c3ccc(-n4cnnc4)cc23)C[C@@H]2CN(Cc3ccc(F)cc3)C[C@@H]21` (racemic) has an IC50 [1] of 0.8 nM, an Efficacy [3] of 88 and an EC50 [4] of 2.9 nM. For the same compound, the Selectivity [2] was 13.

For `CN(Cc1ccccc1)C[C@H]1C[C@H](Cc2c[nH]c3ccc(-n4ccnc4)cc23)N(C)C1`, the IC50 [1] was 0.9 nM, the pKa [9] was 8.7 and the Absorption (Rattus norvegicus [5]) was < 4 ng/mL. For the same compound, the Absorption (Rattus norvegicus [6]) was < 4 ng/mL, the Absorption (Rattus norvegicus [7]) was 21 ng/mL and the Absorption (Rattus norvegicus [8]) was 30 ng/mL. For the same compound, the Selectivity [2] was 6.9.

For `CN1[C@@H](Cc2c[nH]c3ccc(-n4cnnc4)cc23)C[C@@H]2CN(Cc3ccccc3)C[C@@H]21` (racemic), the IC50 [1] was 0.9 nM, the Efficacy [3] was 96 and the EC50 [4] was 0.5 nM. It also gave a pKa [9] of 8.5 and a Selectivity [2] of 6.7.
